Data on two compounds can be found in ChEMBL document CHEMBL4177580, “New 5-HT1A, 5HT2A and 5HT2C receptor ligands containing a picolinic nucleus: Synthesis, in vitro and in vivo pharmacological evaluation” (Bioorg Med Chem, 2017).

Each structure is given as a SMILES string. Active and inactive are the calls of the source.

Data set [1] has as its target T1, 5-hydroxytryptamine receptor 1A (Rattus norvegicus, UniProt P19327).
T1 sequence (P19327 whole entry): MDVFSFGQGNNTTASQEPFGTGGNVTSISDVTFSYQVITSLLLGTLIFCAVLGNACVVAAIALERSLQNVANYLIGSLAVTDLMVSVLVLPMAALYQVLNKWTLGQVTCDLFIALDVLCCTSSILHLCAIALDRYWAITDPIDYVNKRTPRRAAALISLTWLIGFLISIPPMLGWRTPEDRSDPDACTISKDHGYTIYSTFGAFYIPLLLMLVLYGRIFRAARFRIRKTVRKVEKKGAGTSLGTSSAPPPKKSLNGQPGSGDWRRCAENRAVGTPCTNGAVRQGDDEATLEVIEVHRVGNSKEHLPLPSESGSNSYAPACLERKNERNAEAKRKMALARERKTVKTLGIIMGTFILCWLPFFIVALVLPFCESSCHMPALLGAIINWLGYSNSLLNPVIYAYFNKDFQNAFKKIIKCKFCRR
The data set can be described thus: Displacement of [3H]-8-OH-DPAT from serotonin 5-HT1A receptor in Sprague-Dawley rat brain cortex homogenates incubated for 30 mins by liquid scintillation spectrometry. (In general: In a radioligand displacement assay an active substance lowers the binding of a labelled ligand.)

Data set [2] has as its system Mus musculus. Nature of the data set: Induction of hypothermia in Swiss albino mouse assessed as reduction in body temperature at 5 mg/kg, ip measured after 60 mins post dose. The format is functional, organism-based. The method, boiled down:
(§1)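 Normothermic male Swiss albino mice. Rectal temperature was taken by thermistor thermometer over 180 min (60 min before to 120 min after injection). Initial temperature was the mean of the readings at 60 and 30 min predose. Later readings were at 30, 60, 90 and 120 min, with Δt = final − initial. Data are mean ± SEM, by two-way ANOVA with Bonferroni test.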

The test system of data set [3] is Mus musculus. The data set can be described thus: In-vivo 5-HT1A receptor agonist activity in Swiss albino mouse assessed as induction of lower lip retraction by measuring lower lip retraction score at 1 mg/kg, ip dosed 15 mins before test. The data set is classed as functional, organism-based.
In data set [4] the test system is Mus musculus. Nature of the data set: Induction of hypothermia in Swiss albino mouse assessed as reduction in body temperature at 5 mg/kg, ip measured after 30 mins post dose. The format is functional, organism-based. In a few lines:
as §1

The test system of data set [5] is Mus musculus. The data set can be described thus: Toxicity in Swiss albino mouse assessed as reduction in spontaneous locomotor activity at 15 mg/kg, ip dosed 60 mins before test and measured after 30 mins. The conditions noted are these: in vivo, 0.5 h. The format is organism-based. In a few lines:
(§2)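 Spontaneous locomotion: mice dosed i.p. 60 min before being placed individually in an actometer for 30 min. Distance travelled read at 6 and 30 min. Cages cleaned with 70% ethanol between animals. One-way ANOVA with Dunnett's; mean ± SEM of one experiment.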

In data set [6] the test system is Mus musculus. Nature of the data set: Toxicity in Swiss albino mouse assessed as reduction in spontaneous locomotor activity at 60 mg/kg, ip dosed 60 mins before test and measured after 30 mins. The format is organism-based. The conditions noted are these: in vivo, 0.5 h. In a few lines: as §2
For data set [7], the system named is Mus musculus. Nature of the data set: Toxicity in Swiss albino mouse assessed as effect on motor coordination at 1.875 to 7.5 mg/kg, ip dosed 60 mins before test by Chimney test. The data set is classed as organism-based. The conditions noted are these: in vivo, 1 h, in the assay text read “3.75 to 60 mg/kg” for “1.875 to 7.5 mg/kg”. The method, boiled down:
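Chimney test in male Swiss mice after i.p. dosing 60 min earlier: impairment defined as failure to climb backwards up a tube (3 cm inner diameter, 25 cm long) within 60 s. Animals pre-trained once daily for 3 days. One-way ANOVA with Dunnett's.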

For data set [8], the system named is Mus musculus. The data set can be described thus: Toxicity in Swiss albino mouse assessed as reduction in spontaneous locomotor activity at 60 mg/kg, ip dosed 60 mins before test and measured after 6 mins. The format is organism-based. The conditions noted are these: in vivo, 0.1 h. The method, boiled down: as §2
The subject of data set [9] is Mus musculus. Nature of the data set: Toxicity in Swiss albino mouse assessed as induction of impairment of motor coordination by measuring reduction in time spent on rota-rod at 30 mg/kg, ip dosed 60 mins before test by rotarod test. The conditions noted are these: in vivo, 1 h. The data set is classed as organism-based. In a few lines:
(§3)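 Rotarod in male Swiss mice, i.p. dosing 60 min pre-test: impairment is inability to stay 1 min on a rod turning at 18 rpm, after 3 days of daily training. Mean ± SEM of 2 independent experiments; one-way ANOVA with Dunnett's.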

Data set [10] has as its system Mus musculus. Nature of the data set: Antidepressant-like activity in Swiss albino mouse assessed as reduction in immobility time at 1.875 mg/kg, ip dosed 1 hr before test by forced swimming test. The format is functional, organism-based. The method, boiled down:
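Male Swiss albino mice (18–24 g), compound i.p. in 0.1% DMSO/0.5% methylcellulose 1 h pre-test. Porsolt swim: cylinder 25 cm high, 10 cm diameter, 10 cm water at 23–25°C, 6 min session; immobility scored over last 4 min. Blind observer; one-way ANOVA with Dunnett's; mean ± SEM.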

Data set [11] relates to Mus musculus. Nature of the data set: Toxicity in Swiss albino mouse assessed as reduction in spontaneous locomotor activity at 30 mg/kg, ip dosed 60 mins before test and measured after 6 mins. The conditions noted are these: in vivo, 0.1 h. The format is organism-based. In a few lines: as §2
In data set [12] the test system is Mus musculus. Nature of the data set: Toxicity in Swiss albino mouse assessed as reduction in spontaneous locomotor activity at 30 mg/kg, ip dosed 60 mins before test and measured after 30 mins. The conditions noted are these: in vivo, 0.5 h. The data set is classed as organism-based. In a few lines: as §2
The next data set concerns the target D(2) dopamine receptor (Homo sapiens, UniProt P14416). The data set can be described thus: Displacement of [3H]methyl-spiperone from human recombinant dopamine D2 receptor expressed in HEK293 cells. The data set is classed as cell-based.
Data set [13] has as its system Mus musculus. Nature of the data set: Anxiolytic-like activity in Swiss albino mouse assessed as increase in time spent in open arms at 1.875 to 7.5 mg/kg measured for 5 mins test period by elevated plus maze test. The format is functional, organism-based.
In data set [14] the test system is Mus musculus. Nature of the data set: Induction of hypothermia in Swiss albino mouse assessed as reduction in body temperature at 15 mg/kg, ip measured after 120 mins post dose. The data set is classed as functional, organism-based. In a few lines:
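Normothermic male Swiss mice; rectal thermistor readings over 180 min. Baseline is the mean of readings 60 and 30 min before dosing; readings at 30, 60, 90, 120 min post-injection; Δt = tf − ti. Test compounds i.p. (DMSO/methylcellulose); 8-OH-DPAT (5 mg/kg) and WAY 100635 (0.1 mg/kg) s.c. in water. Two-way ANOVA, Bonferroni.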

Data set [15] concerns the target T2, Adrenergic receptor alpha-1 (Rattus norvegicus, UniProt P15823+P23944+P43140).
T2 sequence (P15823 whole entry): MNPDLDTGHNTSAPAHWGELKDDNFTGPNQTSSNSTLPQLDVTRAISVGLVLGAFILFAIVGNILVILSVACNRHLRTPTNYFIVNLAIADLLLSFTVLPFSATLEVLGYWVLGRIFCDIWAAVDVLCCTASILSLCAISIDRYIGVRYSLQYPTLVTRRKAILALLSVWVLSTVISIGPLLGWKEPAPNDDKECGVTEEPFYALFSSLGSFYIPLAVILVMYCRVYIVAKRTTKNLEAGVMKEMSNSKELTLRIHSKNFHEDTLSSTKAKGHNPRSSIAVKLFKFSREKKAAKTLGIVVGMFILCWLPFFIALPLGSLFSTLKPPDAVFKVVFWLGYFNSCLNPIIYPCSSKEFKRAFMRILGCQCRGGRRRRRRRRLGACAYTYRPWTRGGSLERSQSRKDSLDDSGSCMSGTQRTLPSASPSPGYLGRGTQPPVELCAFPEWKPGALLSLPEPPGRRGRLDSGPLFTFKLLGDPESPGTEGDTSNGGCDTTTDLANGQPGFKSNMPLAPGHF
T2 sequence (P23944 whole entry): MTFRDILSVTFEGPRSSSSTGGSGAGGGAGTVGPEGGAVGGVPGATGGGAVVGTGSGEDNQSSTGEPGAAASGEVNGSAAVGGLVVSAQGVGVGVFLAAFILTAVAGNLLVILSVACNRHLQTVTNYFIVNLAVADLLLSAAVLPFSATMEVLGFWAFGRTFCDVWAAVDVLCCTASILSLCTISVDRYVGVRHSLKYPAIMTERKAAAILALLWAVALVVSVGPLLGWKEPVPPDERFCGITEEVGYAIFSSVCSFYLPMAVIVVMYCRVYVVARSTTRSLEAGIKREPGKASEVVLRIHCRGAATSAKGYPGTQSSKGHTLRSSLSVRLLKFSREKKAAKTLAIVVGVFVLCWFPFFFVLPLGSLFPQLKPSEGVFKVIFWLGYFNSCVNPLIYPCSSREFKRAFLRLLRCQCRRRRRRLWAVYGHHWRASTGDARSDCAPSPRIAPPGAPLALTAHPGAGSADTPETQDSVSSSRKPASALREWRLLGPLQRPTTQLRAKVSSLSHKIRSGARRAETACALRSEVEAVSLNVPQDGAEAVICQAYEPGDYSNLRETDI
T2 sequence (P43140 whole entry): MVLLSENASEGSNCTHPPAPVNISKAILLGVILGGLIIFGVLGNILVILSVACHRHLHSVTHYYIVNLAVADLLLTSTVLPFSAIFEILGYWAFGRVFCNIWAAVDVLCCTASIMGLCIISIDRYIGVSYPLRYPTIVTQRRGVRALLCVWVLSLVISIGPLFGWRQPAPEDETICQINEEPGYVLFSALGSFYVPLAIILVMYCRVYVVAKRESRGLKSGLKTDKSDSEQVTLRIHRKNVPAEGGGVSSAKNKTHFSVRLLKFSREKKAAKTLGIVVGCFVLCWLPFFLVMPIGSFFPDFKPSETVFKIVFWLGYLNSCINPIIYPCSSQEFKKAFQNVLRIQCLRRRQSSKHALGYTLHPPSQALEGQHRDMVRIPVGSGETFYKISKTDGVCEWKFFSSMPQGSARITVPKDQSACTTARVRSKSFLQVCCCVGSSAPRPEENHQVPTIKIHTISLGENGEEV
Nature of the data set: Displacement of [3H]prazosin from adrenergic alpha1 receptor in rat cerebral cortex.

Data set [16] has as its system Mus musculus. Nature of the data set: Toxicity in Swiss albino mouse assessed as reduction in spontaneous locomotor activity at 1.875 mg/kg, ip dosed 60 mins before test. The data set is classed as organism-based. The conditions noted are these: in vivo, 1 h. In a few lines:
as §2

The subject of data set [17] is Mus musculus. The data set can be described thus: Toxicity in Swiss albino mouse assessed as induction of impairment of motor coordination by measuring reduction in time spent on rota-rod at 60 mg/kg, ip dosed 60 mins before test by rotarod test. The conditions noted are these: in vivo, 1 h. The data set is classed as organism-based. The method, boiled down: as §3
A general note: Falling from the rotarod earlier than controls is read as motor impairment.

What is called Ki is the equilibrium dissociation constant of an inhibitor or competing ligand from its target.

Sequence of D(2) dopamine receptor (P14416 whole entry): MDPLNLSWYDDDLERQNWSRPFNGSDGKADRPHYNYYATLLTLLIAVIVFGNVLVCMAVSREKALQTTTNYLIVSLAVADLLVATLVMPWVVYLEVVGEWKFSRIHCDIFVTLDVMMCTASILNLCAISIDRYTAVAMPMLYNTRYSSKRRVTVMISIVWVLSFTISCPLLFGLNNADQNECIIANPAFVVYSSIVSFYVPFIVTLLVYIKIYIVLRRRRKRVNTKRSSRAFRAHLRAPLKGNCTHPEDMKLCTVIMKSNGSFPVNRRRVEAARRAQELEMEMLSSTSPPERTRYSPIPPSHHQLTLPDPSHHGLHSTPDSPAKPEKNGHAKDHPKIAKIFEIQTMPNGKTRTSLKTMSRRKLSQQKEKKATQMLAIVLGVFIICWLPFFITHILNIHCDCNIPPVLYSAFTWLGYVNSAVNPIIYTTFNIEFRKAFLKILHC

In turn, `CCN(CC)C1CCc2cccc(O)c2C1` (stereo not drawn) came in with a Ki in data set [1] of 0.8 nM. In addition, the outcome in the data set with Mus musculus [2], with Mus musculus [3] and in the data set on Mus musculus [4] was Active.

As to `O=C(NCCN1CCN(c2ccc(Cl)cc2)CC1)c1ccccn1`, the Activity entry is on record as “Toxic” in the data set on Mus musculus [5]; “Toxic” in the data set with Mus musculus [6]; “Non-Toxic” with Mus musculus [7]; “Toxic” in the data set with Mus musculus [8]; “Toxic” with Mus musculus [9]; “Toxic” in the data set with Mus musculus [11]. Also, the Activity entry with Mus musculus [12] is listed as “Toxic”; with Mus musculus [16] it was “Non-Toxic”; in the data set with Mus musculus [17], “Toxic”. The result in the data set on Mus musculus [10], with Mus musculus [13] and in the data set on Mus musculus [14] was Active. Also, the Ki is 2300 nM at D(2) dopamine receptor and 76 nM in [15].
